# Assay results from ChEMBL document CHEMBL2163244, “Structure-guided design, synthesis and biological evaluation of novel DNA ligase inhibitors with in vitro and in vivo anti-staphylococcal activity” (Bioorg Med Chem Lett, 2012).
# Activity calls are given as the source filed them. The rule behind the calls is not given here.
# Assays:
# DNA ligase = DNA ligase (Staphylococcus aureus, UniProt Q9AIU7); assay: Inhibition of Staphylococcus aureus NAD-dependent DNA ligase
# [1] = molecular target: T1, Dihydrofolate reductase (Homo sapiens) (UniProt P00374); assay: Inhibition of human DHFR at 25 uM
# T1 sequence (whole entry): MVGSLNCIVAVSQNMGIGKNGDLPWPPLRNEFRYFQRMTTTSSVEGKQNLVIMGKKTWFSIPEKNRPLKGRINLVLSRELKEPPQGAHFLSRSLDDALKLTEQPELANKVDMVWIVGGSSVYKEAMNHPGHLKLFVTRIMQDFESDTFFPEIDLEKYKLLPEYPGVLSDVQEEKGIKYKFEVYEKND
# Escherichia coli [2] = assay: Antibacterial activity against tolC/rfaC-deficient Escherichia coli; type: functional
# [3] = Inhibition of Escherichia coli NAD-dependent DNA ligase
# Escherichia coli [4] = assay: Antibacterial activity against tolC/rfaC-deficient Escherichia coli harboring ligA251 mutant; type: functional
# Procedure, shortened: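 MIC read-out. The E. coli strain carries only the ligA251 allele (L15F exchange), which gives more than 20-fold reduced ligation activity and sensitizes it to LigA inhibitors.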
# [5] = molecular target: DNA ligase 1 (Homo sapiens) (UniProt P18858); assay: Inhibition of human DNA Ligase 1 at 25 uM
# DNA ligase 1 (Homo sapiens), sequence (P18858 whole entry): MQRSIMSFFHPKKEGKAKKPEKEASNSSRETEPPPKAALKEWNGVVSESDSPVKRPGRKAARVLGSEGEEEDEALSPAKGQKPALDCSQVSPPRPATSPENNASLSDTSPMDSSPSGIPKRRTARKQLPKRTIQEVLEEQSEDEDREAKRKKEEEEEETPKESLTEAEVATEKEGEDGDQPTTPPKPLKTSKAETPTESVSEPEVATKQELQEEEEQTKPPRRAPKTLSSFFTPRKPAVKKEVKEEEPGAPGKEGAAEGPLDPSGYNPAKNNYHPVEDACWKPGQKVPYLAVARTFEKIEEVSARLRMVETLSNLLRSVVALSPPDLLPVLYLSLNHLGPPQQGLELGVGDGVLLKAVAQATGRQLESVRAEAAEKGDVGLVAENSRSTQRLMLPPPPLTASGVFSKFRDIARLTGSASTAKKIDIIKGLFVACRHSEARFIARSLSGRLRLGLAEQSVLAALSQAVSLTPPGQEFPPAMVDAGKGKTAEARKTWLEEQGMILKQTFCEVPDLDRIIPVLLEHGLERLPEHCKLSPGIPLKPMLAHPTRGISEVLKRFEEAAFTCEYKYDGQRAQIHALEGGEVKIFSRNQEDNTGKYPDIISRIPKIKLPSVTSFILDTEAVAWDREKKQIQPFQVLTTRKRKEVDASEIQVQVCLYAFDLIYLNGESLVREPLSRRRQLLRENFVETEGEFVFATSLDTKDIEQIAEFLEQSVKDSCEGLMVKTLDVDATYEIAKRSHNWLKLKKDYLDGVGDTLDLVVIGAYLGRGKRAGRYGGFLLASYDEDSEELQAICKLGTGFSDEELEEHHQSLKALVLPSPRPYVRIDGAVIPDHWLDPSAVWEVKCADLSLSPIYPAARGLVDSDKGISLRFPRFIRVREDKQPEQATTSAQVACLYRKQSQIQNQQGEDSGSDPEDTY
# Cytochrome P450 2D6 = Cytochrome P450 2D6 (Homo sapiens, UniProt P10635); assay: Inhibition of human CYP2D6; type: ADME
# Cytochrome P450 2D6, sequence (P10635 whole entry): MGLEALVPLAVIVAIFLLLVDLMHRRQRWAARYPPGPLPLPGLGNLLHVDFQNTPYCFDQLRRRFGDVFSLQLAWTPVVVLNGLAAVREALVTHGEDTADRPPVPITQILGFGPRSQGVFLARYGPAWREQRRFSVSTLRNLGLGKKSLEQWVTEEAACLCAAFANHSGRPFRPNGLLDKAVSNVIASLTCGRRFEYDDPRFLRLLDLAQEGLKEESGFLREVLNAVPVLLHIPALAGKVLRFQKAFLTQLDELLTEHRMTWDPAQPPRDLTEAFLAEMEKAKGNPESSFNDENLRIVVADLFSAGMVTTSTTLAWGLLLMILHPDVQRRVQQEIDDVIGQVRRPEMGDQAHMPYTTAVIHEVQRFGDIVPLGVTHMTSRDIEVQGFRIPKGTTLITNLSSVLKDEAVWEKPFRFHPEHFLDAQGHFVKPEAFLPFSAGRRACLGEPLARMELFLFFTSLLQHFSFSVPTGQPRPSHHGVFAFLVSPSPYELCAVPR
# Acinetobacter baumannii = assay: Antibacterial activity against Acinetobacter baumannii T6474 by CLSI dilution method; type: functional
# Haemophilus influenzae = assay: Antibacterial activity against wild type Haemophilus influenzae A921 by CLSI dilution method; type: functional
# Klebsiella pneumoniae = assay: Antibacterial activity against Klebsiella pneumoniae T6474 by CLSI dilution method; type: functional
# [6] = Terminal half life in mouse at 10 mg/kg, sc; type: ADME, organism-based; parameters: dose 10 mg/kg, route subcutaneous; conditions: in vivo, read-out: beta t1/2 (converted)
# [7] = Fraction unbound in rat plasma at 0.1 mg/kg, iv and 1 mg/kg, po; type: ADME, organism-based
# [8] = Selectivity ratio of IC50 for Streptococcus pneumoniae NAD-dependent DNA ligase to IC50 for Staphylococcus aureus NAD-dependent DNA ligase
# [9] = molecular target: T1, Dihydrofolate reductase (Homo sapiens); assay: Inhibition of human DHFR
# Enterococcus faecium = assay: Antibacterial activity against Enterococcus faecium A949 by CLSI dilution method; type: functional
# [10] = AUC (0 to infinity) in rat at 0.1 mg/kg, iv; type: ADME, organism-based; parameters: time infinity, dose 0.1 mg/kg, route intravenous; conditions: plasma
# Procedure, shortened: (§1)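 Rat intravenous PK: 0.1 mg/kg dose in 5% DMSO/28.5% HPBCD in water. Total plasma clearance is in mL/min/kg. Volume of distribution at steady state is in L/kg.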
# Staphylococcus aureus [11] = assay: Antibacterial activity against […]-sensitive Staphylococcus aureus DM 11823; type: functional
# [12] = Fraction unbound in mouse plasma at 10 mg/kg, sc; type: ADME, organism-based; parameters: dose 10 mg/kg, route subcutaneous
# [13] = Cmax in mouse at 10 mg/kg, sc; type: ADME, organism-based; parameters: dose 10 mg/kg, route subcutaneous; conditions: in vivo
# Pseudomonas aeruginosa = assay: Antibacterial activity against Pseudomonas aeruginosa ATCC 27853 by CLSI dilution method; type: functional
# Streptococcus pneumoniae [14] = assay: Antibacterial activity against wild type Streptococcus pneumoniae A-216 by CLSI dilution method; type: functional
# Rattus norvegicus [15] = assay: fAUC (0 to 24 hrs) in rat at 1 mg/kg, po; type: ADME, organism-based; parameters: dose 1 mg/kg, route oral; conditions: in vivo
# Saccharomyces cerevisiae = assay: Antifungal activity against Saccharomyces cerevisiae A136 expressing ATP-dependent DNA ligase by CLSI dilution method; type: functional
# [16] = Total plasma clearance in rat at 0.1 mg/kg, iv and 1 mg/kg, po; type: ADME, organism-based; procedure, shortened: as §1
# Escherichia coli [17] = assay: Antibacterial activity against Escherichia coli ATCC 25922 by CLSI dilution method; type: functional
# Streptococcus pneumoniae [18] = assay: Antibacterial activity against Streptococcus pneumoniae ATCC 49619 by CLSI dilution method; type: functional
# [19] = Intrinsic clearance in rat liver microsomes; type: ADME, Microsome; conditions: read-out: CLH
# Enterococcus faecalis = assay: Antibacterial activity against Enterococcus faecalis ATCC 29212 by CLSI dilution method; type: functional
# [20] = Volume of distribution at steady state in rat at 0.1 mg/kg, iv and 1 mg/kg, po; type: ADME, organism-based; conditions: in vivo, read-out: Vdss; procedure, shortened: as §1
# [21] = molecular target: DNA ligase 1 (Homo sapiens) (UniProt P18858); assay: Inhibition of human DNA Ligase 1
# Staphylococcus aureus [22] = assay: Antibacterial activity against Staphylococcus aureus ATCC 25923 by CLSI dilution method in presence of 50% human serum; type: functional
# Procedure, shortened: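 MIC determined in the presence of 50% human serum.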
# Staphylococcus aureus [23] = assay: Antibacterial activity against Staphylococcus aureus ATCC 25923 by CLSI dilution method; type: functional
# Staphylococcus aureus [24] = assay: Bacteriostatic activity against […]-sensitive Staphylococcus aureus DM 11823 in mouse neutropenic thigh infection model at 100 mg/kg, sc administered 2 hrs post infection measured after 24 hrs; type: functional, organism-based; parameters: dose 100 mg/kg
# Procedure, shortened: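 Neutropenic murine thigh infection with a quinolone-sensitive laboratory descendant of S. aureus DSM 11823. Inoculum 2×10^3 cfu given i.m. Compound given once at 100 mg/kg s.c., 2 h post-infection, in 5% DMSO/15% Solutol HS15 in water. Bacterial burden assessed 24 h after infection.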
# Rattus norvegicus [25] = assay: fAUC (0 to infinity) in rat at 0.1 mg/kg, iv; type: ADME, organism-based; parameters: dose 0.1 mg/kg, route intravenous; conditions: in vivo; procedure, shortened: as §1
# Staphylococcus aureus [26] = assay: Antibacterial activity against wild type Staphylococcus aureus ATCC 29213 by CLSI dilution method; type: functional
# Clostridioides difficile = assay: Antibacterial activity against Clostridium difficile ATCC A1148 by CLSI dilution method; type: functional
# Cytochrome P450 2C9 = Cytochrome P450 2C9 (Homo sapiens, UniProt P11712); assay: Inhibition of human CYP2C9; type: ADME
# Cytochrome P450 2C9, sequence (P11712 whole entry): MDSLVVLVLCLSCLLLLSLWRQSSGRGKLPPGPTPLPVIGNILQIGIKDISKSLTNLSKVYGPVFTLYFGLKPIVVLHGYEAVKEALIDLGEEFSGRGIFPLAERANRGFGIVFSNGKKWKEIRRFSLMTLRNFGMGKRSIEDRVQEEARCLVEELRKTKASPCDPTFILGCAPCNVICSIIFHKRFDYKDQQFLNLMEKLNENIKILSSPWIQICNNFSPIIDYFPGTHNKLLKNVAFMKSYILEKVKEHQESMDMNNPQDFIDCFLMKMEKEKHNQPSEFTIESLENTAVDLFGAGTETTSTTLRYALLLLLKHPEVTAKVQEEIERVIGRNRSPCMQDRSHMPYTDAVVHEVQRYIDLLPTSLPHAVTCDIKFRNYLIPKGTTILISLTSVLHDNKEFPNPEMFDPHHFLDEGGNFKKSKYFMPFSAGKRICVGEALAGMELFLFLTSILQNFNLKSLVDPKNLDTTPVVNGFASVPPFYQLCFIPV
# Staphylococcus aureus [27] = assay: Antibacterial activity against Staphylococcus aureus A798 by CLSI dilution method; type: functional
# [28] = Oral bioavailability in rat at 1 mg/kg; type: ADME, organism-based; conditions: in vivo
# [29] = Cmax in rat at 1 mg/kg, po; type: ADME, organism-based; parameters: dose 1 mg/kg, route oral; conditions: in vivo
# [30] = Intrinsic clearance in rat hepatocytes measured per 10^6 cells; type: ADME, cell-based, Hepatocyte; conditions: read-out: CLH
# [31] = AUC (0 to 24 hrs) in rat at 1 mg/kg, po; type: ADME, organism-based; parameters: time < 24 hr, dose 1 mg/kg, route oral; conditions: plasma
# Cytochrome P450 3A4 = Cytochrome P450 3A4 (Homo sapiens, UniProt P08684); assay: Inhibition of human CYP3A4; type: ADME
# Cytochrome P450 3A4, sequence (P08684 whole entry): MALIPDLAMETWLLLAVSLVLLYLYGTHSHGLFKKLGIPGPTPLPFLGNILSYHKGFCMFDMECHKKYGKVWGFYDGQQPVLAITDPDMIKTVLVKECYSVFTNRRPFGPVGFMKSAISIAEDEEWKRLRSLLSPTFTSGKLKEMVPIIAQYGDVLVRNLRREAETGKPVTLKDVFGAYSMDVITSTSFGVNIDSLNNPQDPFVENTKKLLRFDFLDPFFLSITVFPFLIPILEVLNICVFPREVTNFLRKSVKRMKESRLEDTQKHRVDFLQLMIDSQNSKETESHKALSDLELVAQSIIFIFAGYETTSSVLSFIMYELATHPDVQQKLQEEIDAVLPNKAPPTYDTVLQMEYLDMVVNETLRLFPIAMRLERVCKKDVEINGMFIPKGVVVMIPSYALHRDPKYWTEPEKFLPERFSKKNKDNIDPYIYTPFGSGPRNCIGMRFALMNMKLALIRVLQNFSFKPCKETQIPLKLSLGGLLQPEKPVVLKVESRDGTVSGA
# [32] = Terminal half life in rat at 0.1 mg/kg, iv and 1 mg/kg, po; type: ADME, organism-based; conditions: in vivo, read-out: beta t1/2 (converted)
# Moraxella catarrhalis = assay: Antibacterial activity against Moraxella catarrhalis A894 by CLSI dilution method; type: functional
# [33] = AUC (0 to 24 hrs) in mouse at 10 mg/kg, sc; type: ADME, organism-based; parameters: time < 24 hr, dose 10 mg/kg, route subcutaneous; conditions: plasma
# [34] = Inhibition of Streptococcus pneumoniae NAD-dependent DNA ligase assessed as equilibrium dissociation constant
# Escherichia coli [35] = assay: Antibacterial activity against tolC/rfaC-deficient Escherichia coli harboring ligA251 mutant and pECLigA; type: functional
# Procedure, shortened: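 MIC read-out. The strain is the isogenic ligA251 E. coli strain, over-producing wild-type LigA from plasmid pECLigA, which gives high ligation activity.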
# DNA ligase, sequence (Q9AIU7 whole entry): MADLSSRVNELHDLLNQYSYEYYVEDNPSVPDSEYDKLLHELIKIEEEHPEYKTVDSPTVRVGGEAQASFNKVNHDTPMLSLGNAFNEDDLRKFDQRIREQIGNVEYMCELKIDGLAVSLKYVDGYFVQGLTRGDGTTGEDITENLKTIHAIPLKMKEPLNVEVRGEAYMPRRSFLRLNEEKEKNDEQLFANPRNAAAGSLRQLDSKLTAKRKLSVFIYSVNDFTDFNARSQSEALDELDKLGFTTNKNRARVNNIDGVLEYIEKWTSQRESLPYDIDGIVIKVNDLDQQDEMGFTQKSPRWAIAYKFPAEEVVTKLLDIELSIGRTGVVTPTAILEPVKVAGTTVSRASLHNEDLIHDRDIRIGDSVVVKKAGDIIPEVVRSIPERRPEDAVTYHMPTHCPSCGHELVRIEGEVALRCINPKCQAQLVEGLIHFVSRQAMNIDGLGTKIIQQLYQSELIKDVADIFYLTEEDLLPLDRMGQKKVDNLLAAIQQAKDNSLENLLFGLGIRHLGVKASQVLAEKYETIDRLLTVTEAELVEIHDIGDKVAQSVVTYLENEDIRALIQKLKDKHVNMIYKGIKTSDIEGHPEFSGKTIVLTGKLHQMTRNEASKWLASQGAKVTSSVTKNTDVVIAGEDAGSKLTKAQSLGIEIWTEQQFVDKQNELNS
smiles,measurement,setting,value
COc1nc2nc(N)nc(N)c2nc1C,IC50,DNA ligase,2500 nM
same,inhibition,[1],inactive
same,MIC,Escherichia coli [2],> 16 µg/mL
same,IC50,[3],25000 nM
same,MIC,Escherichia coli [4],2 µg/mL
same,inhibition,[5],inactive
NC(=O)c1cc2cc(Br)c(C(F)(F)F)nc2nc1N,IC50,Cytochrome P450 2D6,> 50 µM
same,MIC,Acinetobacter baumannii,> 32 µg/mL
same,MIC,Haemophilus influenzae,0.125 µg/mL
same,MIC,Klebsiella pneumoniae,> 32 µg/mL
same,half-life,[6],174 min
same,fraction unbound,[7],0.14
same,Ratio IC50,[8],2
same,inhibition,[9],inactive
same,MIC,Enterococcus faecium,> 32 µg/mL
same,AUC(0-inf),[10],150 ng·h/mL
same,MIC,Staphylococcus aureus [11],0.5 µg/mL
same,fraction unbound,[12],0.046
same,Cmax,[13],7050 ng/mL
same,MIC,Pseudomonas aeruginosa,> 32 µg/mL
same,MIC,Streptococcus pneumoniae [14],2 µg/mL
same,fAUC,Rattus norvegicus [15],0.171 mg·h/L
same,MIC,Saccharomyces cerevisiae,> 32 µg/mL
same,clearance,[16],11 mL/min/kg
same,MIC,Escherichia coli [17],> 32 µg/mL
same,MIC,Streptococcus pneumoniae [18],16 µg/mL
same,microsomal CLint,[19],20 µL/min/mg
same,MIC,Escherichia coli [2],2 µg/mL
same,MIC,Enterococcus faecalis,8 µg/mL
same,Vd,[20],0.71 L/kg
same,inhibition,[21],inactive
same,IC50,[3],300 nM
same,MIC,Staphylococcus aureus [22],2 µg/mL
same,MIC,Staphylococcus aureus [23],1 µg/mL
same,Activity,Staphylococcus aureus [24],Active
same,fAUC,Rattus norvegicus [25],0.021 mg·h/L
same,MIC,Staphylococcus aureus [26],1 µg/mL
same,MIC,Clostridioides difficile,8 µg/mL
same,IC50,Cytochrome P450 2C9,> 50 µM
same,MIC,Staphylococcus aureus [27],1 µg/mL
same,bioavailability,[28],80%
same,Cmax,[29],410 ng/mL
same,MIC,Escherichia coli [4],0.063 µg/mL
same,hepatocyte CLint,[30],1.8 µL/min/1e6 cells
same,AUC(0-t) at 24 h,[31],1220 ng·h/mL
same,IC50,Cytochrome P450 3A4,> 50 µM
same,half-life,[32],138 min
same,MIC,Moraxella catarrhalis,8 µg/mL
same,AUC(0-t) at 24 h,[33],84500 ng·h/mL
NC(=O)c1cc2cc(C3CCCC3)c(C(F)(F)F)nc2nc1N,MIC,Haemophilus influenzae,16 µg/mL
same,inhibition,[9],inactive
same,MIC,Streptococcus pneumoniae [14],16 µg/mL
same,Kd,[34],150 nM
same,MIC,Escherichia coli [2],> 16 µg/mL
same,inhibition,[21],inactive
same,IC50,[3],2500 nM
same,MIC,Staphylococcus aureus [26],> 16 µg/mL
same,MIC,Escherichia coli [4],4 µg/mL
NC(=O)c1cc2cc(Cc3ccccc3)c(C(F)(F)F)nc2nc1N,MIC,Haemophilus influenzae,4 µg/mL
same,inhibition,[9],inactive
same,MIC,Streptococcus pneumoniae [14],> 16 µg/mL
same,Kd,[34],141 nM
same,MIC,Escherichia coli [2],16 µg/mL
same,inhibition,[21],inactive
same,IC50,[3],800 nM
same,MIC,Staphylococcus aureus [26],> 16 µg/mL
same,MIC,Escherichia coli [4],0.125 µg/mL
NC(=O)c1cc2cc(CCc3ccccc3)c(C(F)(F)F)nc2nc1N,MIC,Haemophilus influenzae,> 16 µg/mL
same,inhibition,[9],inactive
same,MIC,Streptococcus pneumoniae [14],> 16 µg/mL
same,Kd,[34],1220 nM
same,MIC,Escherichia coli [2],> 16 µg/mL
same,inhibition,[21],inactive
same,IC50,[3],> 10000 nM
same,MIC,Staphylococcus aureus [26],> 16 µg/mL
same,MIC,Escherichia coli [4],32 µg/mL
NC(=O)c1cc2c(-c3ccccc3)cc(C(F)(F)F)nc2nc1N,MIC,Haemophilus influenzae,8 µg/mL
same,inhibition,[9],inactive
same,MIC,Streptococcus pneumoniae [14],> 16 µg/mL
same,Kd,[34],237 nM
same,MIC,Escherichia coli [2],32 µg/mL
same,inhibition,[21],inactive
same,IC50,[3],2500 nM
same,MIC,Staphylococcus aureus [26],> 16 µg/mL
same,MIC,Escherichia coli [4],0.5 µg/mL
Nc1cc(-c2nc3ccccc3[nH]2)n[nH]c1=O,MIC,Escherichia coli [35],16 µg/mL
same,IC50,DNA ligase,2500 nM
same,Kd,[34],20000 nM
same,MIC,Escherichia coli [2],> 16 µg/mL
same,IC50,[3],> 25000 nM
same,MIC,Escherichia coli [4],8 µg/mL
